Assay outcomes as filed in PubChem.
Hits are enriched below; roughly 1.1% of the tested compounds scored in any of these assays.
ABCB6 inh MLPCN: blocks the human ABCB6 transporter; AID 602162; fluorescence ratio to DMSO, % at 10 µM; K562-ABCB6 porphyrin accumulation, flow cytometry, 1 h; active compounds read low; actives 0.19% (n = 360,000);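 active = fluorescence ratio to DMSO below 75%, the collection mean minus 3 SD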;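 also: signal is porphyrin accumulated inside mitochondria; lower ratio means ABCB6 inhibition with less porphyrin fluorescence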
SENP1 inh: blocks the human SENP1 SUMO protease catalytic domain | Q9P0U3 | recombinant SENP1 catalytic domain, CyPet-SUMO1-YPet FRET cleavage | inhibition, % at 10 µM | actives 0.21% (n = 360,000) | AID 624204;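 active = inhibition at least 30% at 10 µM, raw YFP signal under a set limit, fluorescence ratio 0.5 to 1.5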
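system = hSENP1 catalytic domain, recombinant | reagent = SFCypet-SUMO1-SFYpet substrate at 25 nM | doses = one dose per compound, 10 µM, 0.5% DMSO | incubation = enzyme reaction for 50 min at room temperature, dark | measured by = FRET, CFP and YFP emission | controls = no-enzyme low, enzyme-DMSO high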
hiPSC survival: increases survival of single human iPS cells; hiPSC single-cell survival, ATPlite luminescence; 100% = ROCK inhibitor wells, 0% = DMSO; survival enhancement, % at 20 µM; actives 0.044% (n = 360,000); AID 602274; in the data active = survival enhancement above about 18%;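 also: cells exposed to compounds for 16 hours before the ATP read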
FAS TE block: inhibitors of human fatty acid synthase thioesterase domain; P49327; recombinant FAS-TE, OMFH fluorogenic substrate, fluorescence endpoint; inhibition, % at 15 µM; actives 0.67% (n = 360,000); AID 602261;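 active = compounds whose normalised, plate-corrected inhibition of enzyme fluorescence in the single-dose primary screen is 50% or more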
Target sequence (P49327 whole entry, looked up, the tested form may be a part): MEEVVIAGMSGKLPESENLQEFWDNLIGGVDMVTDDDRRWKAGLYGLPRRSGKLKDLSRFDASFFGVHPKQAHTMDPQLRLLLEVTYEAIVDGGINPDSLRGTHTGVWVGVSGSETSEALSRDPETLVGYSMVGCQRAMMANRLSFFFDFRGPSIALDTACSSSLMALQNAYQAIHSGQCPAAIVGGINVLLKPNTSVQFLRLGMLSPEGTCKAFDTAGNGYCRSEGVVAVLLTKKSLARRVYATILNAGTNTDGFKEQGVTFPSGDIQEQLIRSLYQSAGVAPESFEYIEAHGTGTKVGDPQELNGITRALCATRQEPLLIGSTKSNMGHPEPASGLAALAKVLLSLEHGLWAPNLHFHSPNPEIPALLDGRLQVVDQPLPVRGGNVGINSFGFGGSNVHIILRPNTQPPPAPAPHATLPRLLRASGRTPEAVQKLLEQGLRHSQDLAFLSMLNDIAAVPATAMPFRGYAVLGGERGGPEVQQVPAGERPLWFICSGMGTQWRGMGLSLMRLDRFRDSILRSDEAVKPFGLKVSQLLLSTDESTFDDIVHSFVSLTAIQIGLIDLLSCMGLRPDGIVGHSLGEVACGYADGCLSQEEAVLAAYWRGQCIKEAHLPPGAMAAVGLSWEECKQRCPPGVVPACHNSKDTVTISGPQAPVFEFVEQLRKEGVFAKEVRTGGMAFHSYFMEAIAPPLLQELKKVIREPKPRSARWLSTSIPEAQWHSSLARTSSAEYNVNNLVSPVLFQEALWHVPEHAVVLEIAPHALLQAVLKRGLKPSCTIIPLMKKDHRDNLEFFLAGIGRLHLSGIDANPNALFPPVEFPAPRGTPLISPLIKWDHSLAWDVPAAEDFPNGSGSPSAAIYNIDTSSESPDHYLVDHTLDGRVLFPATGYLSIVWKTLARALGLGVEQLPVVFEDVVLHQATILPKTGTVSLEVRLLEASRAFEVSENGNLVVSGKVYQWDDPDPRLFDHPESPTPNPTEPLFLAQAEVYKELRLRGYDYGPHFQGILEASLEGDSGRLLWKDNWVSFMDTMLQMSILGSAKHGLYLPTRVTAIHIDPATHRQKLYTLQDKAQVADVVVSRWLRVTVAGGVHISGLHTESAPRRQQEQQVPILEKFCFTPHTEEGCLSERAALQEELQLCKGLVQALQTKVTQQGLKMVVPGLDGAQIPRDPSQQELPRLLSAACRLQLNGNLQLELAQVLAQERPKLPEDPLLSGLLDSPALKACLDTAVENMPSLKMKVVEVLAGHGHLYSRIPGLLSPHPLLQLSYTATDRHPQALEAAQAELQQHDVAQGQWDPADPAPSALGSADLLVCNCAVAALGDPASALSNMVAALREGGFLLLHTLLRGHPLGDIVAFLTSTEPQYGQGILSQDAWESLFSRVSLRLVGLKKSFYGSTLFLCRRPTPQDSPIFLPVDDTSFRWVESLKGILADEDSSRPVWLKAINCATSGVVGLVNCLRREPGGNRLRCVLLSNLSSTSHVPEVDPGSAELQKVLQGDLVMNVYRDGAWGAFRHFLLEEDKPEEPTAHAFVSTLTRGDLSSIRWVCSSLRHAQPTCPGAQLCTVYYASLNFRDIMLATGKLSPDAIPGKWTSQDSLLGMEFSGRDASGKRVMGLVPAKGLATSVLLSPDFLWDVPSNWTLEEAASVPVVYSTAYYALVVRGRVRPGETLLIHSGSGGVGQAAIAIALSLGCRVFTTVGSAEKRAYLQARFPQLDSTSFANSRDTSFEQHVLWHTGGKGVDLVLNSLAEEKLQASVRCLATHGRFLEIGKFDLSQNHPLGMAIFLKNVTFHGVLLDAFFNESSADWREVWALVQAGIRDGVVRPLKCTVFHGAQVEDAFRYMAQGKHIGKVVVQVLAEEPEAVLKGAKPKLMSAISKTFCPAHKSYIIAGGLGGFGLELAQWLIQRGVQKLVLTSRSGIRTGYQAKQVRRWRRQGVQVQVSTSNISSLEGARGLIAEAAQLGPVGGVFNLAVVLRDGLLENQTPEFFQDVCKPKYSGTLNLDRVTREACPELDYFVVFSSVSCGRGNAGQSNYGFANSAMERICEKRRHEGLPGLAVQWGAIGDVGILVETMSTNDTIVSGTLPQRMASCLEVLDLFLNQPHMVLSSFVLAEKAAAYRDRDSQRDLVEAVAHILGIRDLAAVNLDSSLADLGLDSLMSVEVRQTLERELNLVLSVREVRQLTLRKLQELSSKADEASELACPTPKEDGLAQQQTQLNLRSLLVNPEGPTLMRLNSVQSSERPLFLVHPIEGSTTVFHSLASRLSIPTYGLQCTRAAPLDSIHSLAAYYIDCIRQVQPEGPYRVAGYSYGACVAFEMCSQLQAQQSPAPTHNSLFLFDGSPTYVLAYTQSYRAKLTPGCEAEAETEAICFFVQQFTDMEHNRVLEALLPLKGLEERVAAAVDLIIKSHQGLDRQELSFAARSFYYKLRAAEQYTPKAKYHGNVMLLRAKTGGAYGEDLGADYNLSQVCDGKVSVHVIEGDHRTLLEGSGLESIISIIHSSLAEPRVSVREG
FAS-TE inh conf: FAS thioesterase (human) inhibition, confirmation. shares compounds with FAS TE block. recombinant FAS-TE, OMFH fluorogenic substrate, fluorescence. inhibition, % at 15 µM. actives 45% (n = 2,300). AID 624325;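 active = compounds inhibiting the enzyme by at least 50% at 15 µM in any one of the replicates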
Numbers stand for hits; . = inactive; / = no result shown.

SMILES | ABCB6 inh MLPCN | SENP1 inh | hiPSC survival | FAS TE block | FAS-TE inh conf
CC(C)(C)c1ccc(Cn2cnc(-c3ccc([N+](=O)[O-])cc3)c2)cc1 | . | . | . | 51.4 | .
CCOc1ccc(NS(=O)(=O)c2c(C)nc3sc(CC)nn3c2=O)cc1 | . | . | . | . | /
COc1cc2cc(CN(Cc3cccs3)C(=S)Nc3ccccc3)c(=O)[nH]c2cc1OC | . | . | . | 79 | .
COc1ccc([N+](=O)[O-])cc1C(=O)NCCOc1ccc(Cl)cc1 | . | . | . | 62.7 | 68.3
CN(C(=O)c1cccc(NC(=O)Cc2ccc(NC(=O)C3CCN(S(=O)(=O)c4cccc([N+](=O)[O-])c4)CC3)cc2)c1)C1CCCCC1 | . | . | . | 52.2 | .
CCOC1=C2CN(S(=O)(=O)c3ccc(C)cc3)[C@@H](c3cccs3)C[C@H]2[C@H]2C(=O)N(c3ccccc3)C(=O)[C@H]2C1 | . | . | . | 77.5 | .
COC(=O)C1CN(C(=O)COc2ccc(C)c(C)c2)c2ccccc2O1 (stereo not drawn) | . | . | . | . | /
Cn1c(=O)c([N+](=O)[O-])c(N2CCN(Cc3ccc4c(c3)OCO4)CC2)c2ccccc21 | . | . | . | 86.1 | 53.8
Cc1cccc(S(=O)(=O)NC(=O)C2(C)CCN2C(=O)CCc2ccccc2)c1 (stereo not drawn) | . | . | . | . | /
N#CCCN(CCC#N)S(=O)(=O)c1ccc(C(=O)Nc2nc(-c3ccccc3)c(C(=O)c3ccccc3)s2)cc1 | . | . | . | 57.5 | .
COc1ccc2c(c1)OC[C@H]1[C@H]2N2C(=O)c3ccc(F)cc3NC(=O)[C@@]2(C)[C@H]1c1ccccc1 | . | . | . | 84 | .
C=CC[C@@H](CC(=O)NCCO)C(=O)NC[C@H](OC(=O)[C@@H](CC=C)Cc1ccc(F)cc1)c1ccccc1 | . | . | . | . | /
O=[N+]([O-])c1ccc(NN=Cc2cccc([N+](=O)[O-])c2)cc1 | . | . | . | . | /
COc1ccc(OC)c(-c2nc(C(=O)NC3CCN(Cc4ccccc4)CC3)cc3c2[nH]c2ccccc23)c1 | . | . | . | . | /
Cc1ccc(-n2ncc3c2CC(C)(C)CC3NC(=O)CCc2ccc(=O)[nH]n2)cc1 (stereo not drawn) | . | . | . | . | /
O=C(NCc1ccccc1Cl)c1[nH]c(C(F)(F)F)nc1-c1ccccc1 | . | . | . | . | /
Cc1ccc(C(=O)NCC(=O)OCc2nnc(-c3ccc([N+](=O)[O-])cc3)o2)cc1 | . | . | . | 67.9 | 53.1
CC1CCN(C(=O)c2ccc3c(Cl)c4c(nc3c2)CCCC4)CC1 | . | . | . | 71 | 78
CCOC(=O)c1ccc(N2N=C(C)/C(=C/C=C/c3ccco3)C2=O)cc1 | . | . | . | . | /
CC(C)(C)OC(=O)NCCCC[C@H](NC(=O)c1[nH]cnc1C(=O)Nc1ccccc1)C(=O)OC(C)(C)C | . | . | . | 69 | 80
O=C(Nc1ccc(CN2CCCCC2)cc1)c1sc2ccccc2c1Cl | . | . | . | . | /
CCOc1ccccc1N1CCN(C(=O)c2cc[n+]([O-])cc2)CC1 | . | . | . | . | /
CC(C)(C)c1cc(C(=O)NNC(=O)c2ccc(Cl)cc2)no1 | . | . | . | . | /
O=C(CSc1ncnc2ccccc12)Nc1cccc(S(=O)(=O)N2CCOCC2)c1 | . | . | . | . | /
O=C(CSc1ccc([N+](=O)[O-])cc1)NCC1CCCCC1 | . | . | . | 55.2 | 61.9
COCCCNC(=O)C[C@H]1C[C@H](C(=O)N2CCOCC2)[C@@]2(CCC3CCCC3)c3[nH]c4ccc(Cl)cc4c3CCN2C1=O | . | . | . | 86.4 | .
CCc1nc2c(OCc3ccc(Cl)cc3)cccn2c1N(C=O)Cc1ccc(OC)cc1 | . | . | . | 54.2 | 62.2
c1ccc(-c2ccc(CNC3CC3)cc2)cc1 | . | . | . | . | /
